Measured values as given in ChEMBL document CHEMBL3856229, “Hybrid Antibiotic Overcomes Resistance in P. aeruginosa by Enhancing Outer Membrane Penetration and Reducing Efflux” (J Med Chem, 2016).
Activity calls are given as the source filed them. No cut-off for these calls is given here.

Legend:
Assay type in all cases: functional
Escherichia coli [1] = test: Antibacterial activity against gentamicin-resistant Escherichia coli isolate CAN-ICU 61714 after 24 hrs by microtitre broth dilution method; details: isolate CAN-ICU 61714, 24 h
Pseudomonas aeruginosa [2] = test: Antibacterial activity against Pseudomonas aeruginosa PAO1 assessed as fractional inhibitory concentration index after 18 hrs in presence of colistin by checkerboard method
Procedure, shortened: (§1)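 Checkerboard combinations of the hybrid with each partner antibiotic were tested against P. aeruginosa PAO1. Interaction is expressed as the fractional inhibitory concentration (FIC) index: ≤0.5 means synergy, 1–2 no interaction, ≥4 antagonism.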

Pseudomonas aeruginosa [3] = test: Antibacterial activity against Pseudomonas aeruginosa PAO1 assessed as outer membrane permeabilization by measuring increase in 1-N-phenylnaphthylamine measured […] for 4.5 mins by fluorescence assay
Procedure, shortened: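 PAO1 cells received NPN, then the test agent at 50, 32, 16 or 8 µg/mL, added at 120 s. Colistin at 5 µg/mL was the positive control. Uptake was followed as NPN fluorescence. The assay was run in triplicate, and each point is the mean of three determinations ± SEM.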

Pseudomonas aeruginosa [4] = test: Antibacterial activity against Pseudomonas aeruginosa PAO1 assessed as fractional inhibitory concentration index after 18 hrs in presence of trimethoprim by checkerboard method; procedure, shortened: as §1
Pseudomonas aeruginosa [5] = test: Antibacterial activity against Pseudomonas aeruginosa PAO1 assessed as fractional inhibitory concentration index after 18 hrs in presence of moxifloxacin by checkerboard method; procedure, shortened: as §1
Pseudomonas aeruginosa [6] = test: Induction of outer membrane permeabilization in Pseudomonas aeruginosa PAO1 assessed as accumulation of propidium iodide at 8 ug/ml after 3 to 4 hrs by fluorescence microscopy
Procedure, shortened: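 PAO1 cells were treated with 8 µg/mL for 3 h at 37 °C, then stained with the membrane-impermeable nucleic-acid dye propidium iodide. Fluorescence microscopy and DIC imaging were compared against untreated cells.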

[7] = tested on: Staphylococcus epidermidis; test: Antibacterial activity against methicillin-susceptible Staphylococcus epidermidis isolate CANWARD-2008 81388 after 24 hrs by microtitre broth dilution method; details: isolate CANWARD-2008 81388, 24 h
Acinetobacter baumannii [8] = test: Antibacterial activity against fluoroquinolone resistant Acinetobacter baumannii isolate ABO27
Escherichia coli [9] = test: Antibacterial activity against fluoroquinolone resistant Escherichia coli isolate 98550 harboring beta-lactamase CTX-M-15/OXA-1
Escherichia coli [10] = test: Antibacterial activity against fluoroquinolone resistant Escherichia coli isolate 89439 harboring beta-lactamase CTX-M-15/OXA-1
Pseudomonas aeruginosa [11] = test: Antibacterial activity against pandrug-resistant Pseudomonas aeruginosa isolate 91433
Pseudomonas aeruginosa [12] = test: Antibacterial activity against pandrug-resistant Pseudomonas aeruginosa isolate 101243 in presence of <= 4 ug/ml of moxifloxacin (reference value: 8 ug/ml)
Acinetobacter baumannii [13] = test: Antibacterial activity against fluoroquinolone resistant Acinetobacter baumannii isolate ABO30
Pseudomonas aeruginosa [14] = test: Antibacterial activity against multidrug/extremely drug-resistant/colistin-susceptible Pseudomonas aeruginosa isolate 101885
Pseudomonas aeruginosa [15] = test: Ratio of MIC for Pseudomonas aeruginosa PAO1 after 25 serial passages to MIC for Pseudomonas aeruginosa PAO1 prior to 25 serial passages
Procedure, shortened: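 P. aeruginosa PAO1 exposed to sub-inhibitory (0.5 x MIC) drug over successive subcultures as a resistance-selection procedure. MIC compared after versus before passaging.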

Pseudomonas aeruginosa [16] = test: Antibacterial activity against pandrug-resistant Pseudomonas aeruginosa isolate 101243 in presence of <= 4 ug/ml of ciprofloxacin (reference value: 8 ug/ml)
Escherichia coli [17] = test: Antibacterial activity against fluoroquinolone resistant Escherichia coli isolate 91191 harboring beta-lactamase CTX-M-14/TEM-1
Enterococcus faecalis = test: Antibacterial activity against Enterococcus faecalis ATCC 29212 after 24 hrs by microtitre broth dilution method; details: ATCC 29212, 24 h
Pseudomonas aeruginosa [18] = test: Antibacterial activity against multidrug-resistant/tobramycin-susceptible Pseudomonas aeruginosa isolate 86079
Pseudomonas aeruginosa [19] = test: Antibacterial activity against Pseudomonas aeruginosa PAO1 assessed as fractional inhibitory concentration index after 18 hrs in presence of gentamicin by checkerboard method; procedure, shortened: as §1
Pseudomonas aeruginosa [20] = test: Antibacterial activity against Pseudomonas aeruginosa PAO1 assessed as fractional inhibitory concentration index after 18 hrs in presence of erythromycin by checkerboard method; procedure, shortened: as §1
Escherichia coli [21] = test: Antibacterial activity against fluoroquinolone resistant Escherichia coli isolate 95882 harboring beta-lactamase KPC-3/TEM-1
Pseudomonas aeruginosa [22] = test: Antibacterial activity against multidrug-resistant/tobramycin-susceptible Pseudomonas aeruginosa isolate 86053
Pseudomonas aeruginosa [23] = test: Antibacterial activity against multidrug-resistant/tobramycin-susceptible Pseudomonas aeruginosa isolate 108590
Pseudomonas aeruginosa [24] = test: Antibacterial activity against multidrug/extremely drug-resistant Pseudomonas aeruginosa isolate PA264-104354 in presence of <= 4 ug/ml of ciprofloxacin (reference value: 4 ug/ml)
Pseudomonas aeruginosa [25] = test: Potentiation of moxifloxacin induced antibacterial activity against pandrug-resistant Pseudomonas aeruginosa isolate 101243 assessed as moxifloxacin MIC at <= […] ug/ml (reference value: 8 ug/ml)
Escherichia coli [26] = test: Antibacterial activity against gentamicin/tobramycin/ciprofloxacin-resistant Escherichia coli isolate CANWARD-2011 97615 harboring AAC3-2A after 24 hrs by microtitre broth dilution method; details: isolate CANWARD-2011 97615, 24 h
Pseudomonas aeruginosa [27] = test: Antibacterial activity against gentamicin/tobramycin-resistant Pseudomonas aeruginosa isolate CANWARD-2011 96846 after 24 hrs by microtitre broth dilution method; details: isolate CANWARD-2011 96846, 24 h
Pseudomonas aeruginosa [28] = test: Potentiation of ciprofloxacin induced antibacterial activity against multidrug/extremely drug-resistant Pseudomonas aeruginosa isolate PA260-97103 assessed as ciprofloxacin MIC at <= […] ug/ml (reference value: […] to […] ug/ml)
Pseudomonas aeruginosa [29] = test: Potentiation of moxifloxacin induced antibacterial activity against multidrug/extremely drug-resistant Pseudomonas aeruginosa isolate PA262-101856 assessed as moxifloxacin MIC at <= […] ug/ml (reference value: […] to […] ug/ml)
Pseudomonas aeruginosa [30] = test: Antibacterial activity against gentamicin-resistant Pseudomonas aeruginosa isolate CAN-ICU 62308 after 24 hrs by microtitre broth dilution method; details: isolate CAN-ICU 62308, 24 h
Pseudomonas aeruginosa [31] = test: Antibacterial activity against multidrug/extremely drug-resistant/Pseudomonas aeruginosa isolate PA260-97103 in presence of <= 4 ug/ml of ciprofloxacin (reference value: 1 ug/ml)
Pseudomonas aeruginosa [32] = test: Antibacterial activity against Pseudomonas aeruginosa PAO1 assessed as fractional inhibitory concentration index after 18 hrs in presence of chloramphenicol by checkerboard method; procedure, shortened: as §1
Pseudomonas aeruginosa [33] = test: Antimicrobial activity against Pseudomonas aeruginosa PAO750
Procedure, shortened: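 MICs were measured in PAO1 and in PAO750. PAO750 is a PAO1 derivative lacking the MexAB-OprM, MexCD-OprJ, MexEF-OprN, MexJK and MexXY efflux pumps and the outer membrane protein OpmH.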

Pseudomonas aeruginosa [34] = test: Antibacterial activity against multidrug/extremely drug-resistant Pseudomonas aeruginosa isolate PA262-101856 in presence of <= 4 ug/ml of moxifloxacin (reference value: 4 ug/ml)
Escherichia coli [35] = test: Antibacterial activity against fluoroquinolone resistant Escherichia coli isolate 92756 harboring beta-lactamase CTX-M-14/TEM-1

For `COc1c(N2C[C@@H]3CCCN(CCCCCCCCCCCCO[C@@H]4[C@@H](O[C@H]5O[C@H](CO)[C@@H](O)[C@H](N)[C@H]5O)[C@H](N)C[C@H](N)[C@H]4O[C@H]4O[C@H](CN)[C@@H](O)C[C@H]4N)[C@@H]3C2)c(F)cc2c(=O)c(C(=O)O)cn(C3CC3)c12.Cl.Cl.Cl.Cl.Cl`, the MIC (Escherichia coli [1]) was 4 µg/mL, the “fractional inhibitory concentration index (FICI)” value (Pseudomonas aeruginosa [2]) was 0.37 and the Activity (Pseudomonas aeruginosa [3]) was “Dose-dependent effect”. The “fractional inhibitory concentration index (FICI)” value (Pseudomonas aeruginosa [4]) was 0.25, the “fractional inhibitory concentration index (FICI)” value (Pseudomonas aeruginosa [5]) was 0.18 and the Activity (Pseudomonas aeruginosa [6]) was “Active”. It also gave an MIC [7] of 2 µg/mL, an MIC (Acinetobacter baumannii [8]) of 8 to 64 µg/mL and an MIC (Escherichia coli [9]) of at least 64 µg/mL. For the same compound, the MIC (Escherichia coli [10]) was at least 64 µg/mL, the MIC (Pseudomonas aeruginosa [11]) was 8 µg/mL and the MIC (Pseudomonas aeruginosa [12]) was under 1 µg/mL. For the same compound, the MIC (Acinetobacter baumannii [13]) was 8 to 64 µg/mL, the MIC (Pseudomonas aeruginosa [14]) was 8 µg/mL and the Ratio (Pseudomonas aeruginosa [15]) was 2. It also gave an MIC (Pseudomonas aeruginosa [16]) of under 1 µg/mL, an MIC (Escherichia coli [17]) of at least 64 µg/mL and an MIC (Enterococcus faecalis) of 4 µg/mL. The MIC (Pseudomonas aeruginosa [18]) was 4 µg/mL, the “fractional inhibitory concentration index (FICI)” value (Pseudomonas aeruginosa [19]) was 5 and the “fractional inhibitory concentration index (FICI)” value (Pseudomonas aeruginosa [20]) was 0.26. For the same compound, the MIC (Escherichia coli [21]) was at least 64 µg/mL, the MIC (Pseudomonas aeruginosa [22]) was 4 µg/mL and the MIC (Pseudomonas aeruginosa [23]) was 2 µg/mL. It also gave an MIC (Pseudomonas aeruginosa [24]) of under 0.5 µg/mL, an MIC (Pseudomonas aeruginosa [25]) of 0.06 µg/mL and an MIC (Escherichia coli [26]) of 128 µg/mL. For the same compound, the MIC (Pseudomonas aeruginosa [27]) was 4 µg/mL, the MIC (Pseudomonas aeruginosa [28]) was 1 µg/mL and the MIC (Pseudomonas aeruginosa [29]) was 2 µg/mL. For the same compound, the MIC (Pseudomonas aeruginosa [30]) was 8 µg/mL, the MIC (Pseudomonas aeruginosa [31]) was under 0.25 µg/mL and the “fractional inhibitory concentration index (FICI)” value (Pseudomonas aeruginosa [32]) was 0.15. For the same compound, the MIC (Pseudomonas aeruginosa [33]) was 0.5 µg/mL, the MIC (Pseudomonas aeruginosa [34]) was under 1 µg/mL and the MIC (Escherichia coli [35]) was at least 64 µg/mL.
